CYP2C19 inhib – blockers of cytochrome P450 2C19 activity – biochemical, luminescence, ADME assay, primary screen | P33261 | CYP2C19 Supersomes, luciferin-H EGE luminescence, 30 min | inhibition, % at 5 µM | actives 21% (n = 96,000) | AID 778, 2007;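 active means CYP2C19 inhibition above a set limit at 5 µM in the primary screen, cut at about 50% in these data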
Target sequence (P33261 whole entry, looked up): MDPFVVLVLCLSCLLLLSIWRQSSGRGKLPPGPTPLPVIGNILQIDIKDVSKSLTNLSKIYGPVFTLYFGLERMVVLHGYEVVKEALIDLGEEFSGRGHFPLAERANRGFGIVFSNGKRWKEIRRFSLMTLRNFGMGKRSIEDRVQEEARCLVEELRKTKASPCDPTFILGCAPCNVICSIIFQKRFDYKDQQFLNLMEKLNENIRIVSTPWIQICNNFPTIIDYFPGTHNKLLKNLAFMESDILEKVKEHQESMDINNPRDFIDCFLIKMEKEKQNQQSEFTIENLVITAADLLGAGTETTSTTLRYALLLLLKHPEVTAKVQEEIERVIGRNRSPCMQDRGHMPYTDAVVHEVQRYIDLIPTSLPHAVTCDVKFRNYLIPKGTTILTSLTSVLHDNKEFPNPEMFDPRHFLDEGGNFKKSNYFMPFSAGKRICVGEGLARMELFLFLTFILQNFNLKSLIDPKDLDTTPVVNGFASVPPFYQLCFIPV
HIV Rev-RRE inh – HIV-1 Rev-RRE binding inhibitors, primary screen, biochemical, FRET, protein-RNA interaction; AID 704, 2007; Rev peptide-RRE RNA binding; actives 0.79% (n = 97,000); inhibition, % at 8 µM; P05866;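 active means inhibition above the screen-wide mean plus 3 SD, cut at about 35% in these data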
Target sequence (P05866 whole entry, looked up): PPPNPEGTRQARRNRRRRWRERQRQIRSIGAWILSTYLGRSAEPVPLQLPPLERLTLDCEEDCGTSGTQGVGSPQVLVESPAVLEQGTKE
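Material: labelled RRE RNA duplex and labelled Rev peptide / Buffer or medium: HEPES pH 7.5 salt buffer with EDTA / Compound dosing: single point, 8 µM final nominal compound concentration / Benchmarks: DMSO low control, neomycin B high control / Timing: 5 min preincubation and 15 min binding, 25 °C / Technique: FRET fluorescence readout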
CYP2C9 inhib – blockers of cytochrome P450 2C9 activity – biochemical, luminescence, ADME assay, primary screen. actives 20% (n = 96,000). P11712. CYP2C9 Supersomes, luciferin-H conversion. inhibition, % at 5 µM. AID 777, 2007;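 active means blocking of liver enzyme CYP2C9 beyond about 50% at 5 µM, limit read from the data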
Cav3 T inh – Cav3.2 calcium influx blockers – cell-based, Fluo-4 calcium fluorescence, FDSS, MLSMR library, primary screen; AID 449739, 2010; actives 4% (n = 100,000); Cav3.2-expressing cells; active compounds read low; B-score at 10 µM; Voltage-dependent T-type calcium channel subunit alpha-1H (Homo sapiens), O95180;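 active means single-dose well whose peak fluorescence ratio is a statistical outlier from its plate by either plate-standardised score or position-corrected B-score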
CYP2C19 activ – human CYP2C19 activators, primary screen, biochemical, luminescence | AID 1025, 2008 | Cytochrome P450 2C19 (Homo sapiens), P33261 | recombinant CYP2C19, luciferin-H EGE luminescence; active compounds read high; 0 = fully inhibited enzyme, 1 = untreated enzyme | 96,000 tested, under 10 active | activation factor at 5 µM;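 active means activation factor of at least 2 at 5 µM in the primary screen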
CYP2C9 activ – human CYP2C9 activators, primary screen, biochemical, luminescence; Cytochrome P450 2C9 (Homo sapiens), P11712; recombinant CYP2C9, luciferin-H conversion; active compounds read high; factor 1 = untreated enzyme, 0 = blocked; activation factor at 5 µM; actives 1.4% (n = 96,000);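 active means activation factor of 2 or more for CYP2C9 at a 5 µM dose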
Hits are given with their value; - = inactive; . = no result shown. Shown are actives, neighbours in structure and some others; about 27% of the full set was active somewhere.

SMILES | CYP2C19 inhib | HIV Rev-RRE inh | CYP2C9 inhib | Cav3 T inh | CYP2C19 activ | CYP2C9 activ
Cn1cc(C(=O)c2ccccc2)cc1-c1nc2ccccc2n1C | 83 | - | 73 | - | - | -
COC(=O)C1=NN(c2ccccc2)C2(S1)SC(C(C)=O)=C(C)N2c1ccccc1 (configuration not stated) | - | - | 58 | - | - | -
COC(=O)C1=CN(CC2CCCO2)C=C(C(=O)OC)C1c1ccsc1 (configuration not stated) | - | . | 51.6 | - | - | -
O=C(CSc1nnc(-c2ccc(O)cc2)o1)N1CCOCC1 | - | . | - | - | - | 2.5
O=S1(=O)N=C(Nc2ccc(O)c(CN3CCCCC3)c2)c2ccccc21 | - | . | - | - | - | -
C=CCOC(=O)C1=C[C@@H](C2CCCCC2)C[C@@H](OCc2ccc(CO)cc2)O1 | . | . | . | - | . | .
CCNC(=O)CN(CCc1ccccc1)S(C)(=O)=O | 72 | - | - | - | - | -
CCOc1ccc(NC(=O)N2CCC(n3nnc4cc(C)ccc43)CC2)cc1 | 89 | - | 60 | - | - | -
Cc1cc(C(=O)OCC(=O)Nc2cc(S(=O)(=O)N3CCOCC3)ccc2Cl)c(C)o1 | 51.8 | - | 79.6 | - | - | -
CC(=O)C1=C(C)N(Cc2ccccc2)C(=O)N[C@H]1CCc1ccccc1 | . | . | . | - | . | .
O=C(CSCc1cccc(Cl)c1)N1CCN(Cc2ccc3c(c2)OCO3)CC1 | - | - | - | -5.14 | - | -
CCOC(=O)c1c(CN2CCOCC2)n(-c2ccccc2)c2cc(Br)c(OC)cc12 | 52 | - | 78 | - | - | -
COc1cc(/C=N/NC(=O)C2c3ccccc3Oc3ccccc32)ccc1O | - | - | 53 | - | - | -
COc1ccccc1NC(=O)CN1CCC(n2nnc3cc(F)ccc32)CC1 | 96.6 | - | - | - | - | -
Cc1ccc(S(=O)(=O)NC(C)CCc2ccccc2)cc1 (configuration not stated) | - | - | - | -4.1 | - | -
COc1cc(O)c(C(CC(=O)N2CCOCC2)c2cc(OC)c(OC)c(OC)c2)c(OC)c1 (configuration not stated) | . | . | . | - | . | .
Oc1ccc(-c2cn3c(n2)SCC3)cc1O | - | - | - | - | - | -
COc1ccc(N2CCN(C(=O)C34CCC(C)(C(=O)C3)C4(C)C)CC2)cc1 (configuration not stated) | - | - | - | - | - | -
COc1ccc2nc(NC(=O)CN(c3ccc(C)cc3)S(=O)(=O)c3c(C)nn(C)c3C)sc2c1 | - | - | 68.3 | - | - | -
CSCCOC(=O)C1=C(C)Nc2ccc(C)cc2S1 | - | - | 61 | - | - | -
COc1ccc2[nH]cc(C3N4CC5(C)CN3CC(C)(C4)C5=O)c2c1 (configuration not stated) | - | - | - | - | - | -
Cc1cc(SCC(=O)N/N=C/c2ccc(O)c(O)c2)c(C)cc1Br | - | - | - | - | - | -
CC1CCN(C(c2ccccc2)c2nnnn2C(C)(C)C)CC1 (configuration not stated) | - | . | - | - | - | -
Cc1n[nH]c(C)c1S(=O)(=O)N1CCCC(C(=O)N2CCN(c3ccc(Cl)cc3)CC2)C1 (configuration not stated) | - | - | - | - | - | -
CCCC1=C(C(=O)OCC)C(c2ccccc2OCC)NC(=O)N1C (configuration not stated) | 81 | - | 81 | - | - | -
SMILES | CYP2C19 inhib | HIV Rev-RRE inh | CYP2C9 inhib | Cav3 T inh | CYP2C19 activ | CYP2C9 activ
CNc1oc(-c2ccccc2Cl)nc1C#N | - | - | - | - | - | -
O=c1ccc(Oc2nc(N3CCOCC3)nc(N3CCOCC3)n2)n[nH]1 | - | - | - | - | - | -
CCOCCCn1c(=N)c(C(N)=S)cc2c(=O)n3cccc(C)c3nc21 | - | - | - | . | - | -
O=C(NNC(=S)Nc1cccc2ccccc12)c1cccc(Br)c1 | 91 | - | 96 | - | - | -
Cc1nc(NCCc2ccc(S(N)(=O)=O)cc2)c2c(C)c(C)sc2n1 | - | - | - | - | - | -
O=C(NC1CCCCCC1)C1CC(=O)N(Cc2ccccc2)C1 (configuration not stated) | - | - | - | - | - | -
O=C(CSc1n[nH]c(-c2ccccc2O)n1)N1CCCc2ccccc21 | 82 | - | 86 | - | - | -
COc1ccccc1CNC(=O)CCNS(=O)(=O)c1cccc2nsnc12 | 80 | - | - | - | - | 2.3
COc1ccc(NC(=O)C2CCN(S(=O)(=O)c3c(C)noc3C)CC2)cc1Cl | 78.1 | - | 68.3 | - | - | -
COc1ccc(C(=O)NNC(=O)CN2CCC(n3nnc4cc(C(F)(F)F)ccc43)CC2)cc1 | - | - | - | - | - | -
CC(C)C(NS(=O)(=O)c1ccc2c(c1)OCCO2)C(=O)NCCc1ccccn1 (configuration not stated) | - | - | - | - | - | -
CC(C)CCn1c(SCC(=O)c2ccccc2)nc2c1c(=O)[nH]c(=O)n2C | - | - | 73 | - | - | -
Cc1ccc2nc(NC(=O)Cc3cccs3)sc2c1 | - | - | - | -3.6 | - | -
Cc1ccc(Oc2nccc(-c3ccc(Cl)cc3)n2)cc1 | 53 | - | - | - | - | -
COc1ccc(S(=O)(=O)Nc2cc(C(C)C)c(O)cc2C)cc1 | 88 | - | - | -4.8 | - | -
Cc1cc(C(=O)CC#N)c(C)n1-c1ccc(OC(F)F)cc1 | 91 | - | 79 | - | - | -
CC(NC(=O)c1ccc(F)cc1)c1ccccc1 (configuration not stated) | - | - | - | - | - | -
CCOC(=O)c1c(C2COc3ccccc3O2)csc1NC(=O)c1ccccc1 (configuration not stated) | - | - | 71 | - | - | -
O=C1N=C2SCCN2/C1=C\c1ccccc1Cl | - | - | - | - | - | -
COc1ccc(NC(=S)NNC(=O)Cn2nc([N+](=O)[O-])cc2C)cc1 | - | - | - | - | - | -
CCCc1nnc2n1N=C(c1ccc(-c3cc(Cl)ccc3Cl)o1)CS2 | . | - | . | - | . | .
COc1ccc(N2CCN(CCCNC(=O)C3CCCN(S(=O)(=O)c4cnc[nH]4)C3)CC2)cc1 (configuration not stated) | - | . | - | - | - | -
CC(=O)Nc1ccc(S(=O)(=O)N2CCSC2c2ccc(Cl)cc2)cc1 (configuration not stated) | - | - | - | - | - | -
COC(=O)c1ccccc1NC(=O)CN1CCC(n2nnc3cc(C(F)(F)F)ccc32)CC1 | 69.5 | - | 82.3 | . | - | -
C#CCOCCOCCOCCNc1nc(N2CCN(C(=O)[C@H](CCC(=O)O)n3cc(C(N)CO)nn3)CC2)nc(N2CCN(C(=O)[C@H](CCC(=O)O)n3cc(C(N)CC(C)C)nn3)CC2)n1 (some centres not stated) | . | . | . | - | . | .
CCOC(=O)N1CCC(N2C(=O)c3ccccc3C2Nc2ccccc2)CC1 (configuration not stated) | 65 | - | 80 | - | - | -
COc1ccc2c(c1OC)C(=O)OC2CC(=O)c1ccc(N(C)C)cc1 (configuration not stated) | - | . | - | - | - | -
